Experimental data as given in ChEMBL document CHEMBL3259810, “Design and synthesis of 3,4-dihydro-2H-benzo[h]chromene derivatives as potential NF-κB inhibitors” (Bioorg Med Chem Lett, 2014).

Key:
NCI-H23 = experiment: Cytotoxicity against human NCI-H23 cells assessed as growth inhibition after 72 hrs by SRB assay; format: functional; settings: NCI-H23, 72 h
[1] = biological target: T1, Nuclear factor NF-kappa-B complex (Homo sapiens) (UniProt Q00653+P19838+Q04206); experiment: Inhibition of transcriptional activity of NF-kappaB (unknown origin) transfected in LPS-stimulated mouse RAW264.7 cells at 100 uM after 16 hrs by secretory alkaline phosphatase reporter gene assay relative to control; format: cell-based
In short: (§1)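 LPS-stimulated RAW 264.7 macrophages carrying NF-κB-driven SEAP reporter; cell-free media heated 65℃ 5 min, then reacted with 500 µM 4-methylumbelliferyl phosphate, 2 M diethanolamine, 1 mM MgCl₂ in the dark at room temperature for 1 h. Fluorescence read at excitation 360 nm / emission 449 nm (RFU). Percent inhibition tested at 100 μM; IC₅₀ as mean of three experiments.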

[2] = biological target: Nuclear factor NF-kappa-B complex (Homo sapiens, UniProt P19838+Q00653+Q04206); experiment: Inhibition of transcriptional activity of NF-kappaB (unknown origin) transfected in LPS-stimulated mouse RAW264.7 cells after 16 hrs by secretory alkaline phosphatase reporter gene assay; format: cell-based; in short: as §1
[3] = biological target: T1, Nuclear factor NF-kappa-B complex (Homo sapiens); experiment: Potency index, ratio of PDTC IC50 to compound IC50 for inhibition of transcriptional activity of NF-kappaB (unknown origin) transfected in LPS-stimulated mouse RAW264.7 cells

T1 sequence (P19838 whole entry, looked up): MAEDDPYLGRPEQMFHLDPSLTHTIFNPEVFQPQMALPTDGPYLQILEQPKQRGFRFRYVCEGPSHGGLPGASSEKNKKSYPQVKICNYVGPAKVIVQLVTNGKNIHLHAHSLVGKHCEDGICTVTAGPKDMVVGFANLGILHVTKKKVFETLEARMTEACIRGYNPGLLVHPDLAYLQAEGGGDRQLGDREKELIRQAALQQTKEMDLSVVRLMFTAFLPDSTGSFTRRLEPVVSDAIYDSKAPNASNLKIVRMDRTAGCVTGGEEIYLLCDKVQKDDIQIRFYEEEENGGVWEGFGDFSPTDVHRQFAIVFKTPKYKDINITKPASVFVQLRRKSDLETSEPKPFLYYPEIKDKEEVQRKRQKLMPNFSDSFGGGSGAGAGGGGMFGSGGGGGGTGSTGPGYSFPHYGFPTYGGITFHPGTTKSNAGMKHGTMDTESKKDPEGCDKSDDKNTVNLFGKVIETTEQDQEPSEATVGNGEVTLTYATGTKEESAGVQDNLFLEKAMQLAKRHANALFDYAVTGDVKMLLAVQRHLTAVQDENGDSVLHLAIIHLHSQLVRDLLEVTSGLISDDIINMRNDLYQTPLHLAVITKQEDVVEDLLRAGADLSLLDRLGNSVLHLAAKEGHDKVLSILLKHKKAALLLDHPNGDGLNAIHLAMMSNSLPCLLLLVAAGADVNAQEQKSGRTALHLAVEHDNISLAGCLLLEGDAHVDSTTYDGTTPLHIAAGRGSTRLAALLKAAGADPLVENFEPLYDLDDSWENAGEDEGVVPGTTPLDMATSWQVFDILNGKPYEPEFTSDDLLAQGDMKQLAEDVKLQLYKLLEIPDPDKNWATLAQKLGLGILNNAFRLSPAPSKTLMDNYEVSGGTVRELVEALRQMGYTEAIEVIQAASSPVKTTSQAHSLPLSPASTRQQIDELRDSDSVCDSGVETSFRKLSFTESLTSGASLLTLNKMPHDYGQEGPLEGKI
T1 sequence (Q00653 whole entry, looked up): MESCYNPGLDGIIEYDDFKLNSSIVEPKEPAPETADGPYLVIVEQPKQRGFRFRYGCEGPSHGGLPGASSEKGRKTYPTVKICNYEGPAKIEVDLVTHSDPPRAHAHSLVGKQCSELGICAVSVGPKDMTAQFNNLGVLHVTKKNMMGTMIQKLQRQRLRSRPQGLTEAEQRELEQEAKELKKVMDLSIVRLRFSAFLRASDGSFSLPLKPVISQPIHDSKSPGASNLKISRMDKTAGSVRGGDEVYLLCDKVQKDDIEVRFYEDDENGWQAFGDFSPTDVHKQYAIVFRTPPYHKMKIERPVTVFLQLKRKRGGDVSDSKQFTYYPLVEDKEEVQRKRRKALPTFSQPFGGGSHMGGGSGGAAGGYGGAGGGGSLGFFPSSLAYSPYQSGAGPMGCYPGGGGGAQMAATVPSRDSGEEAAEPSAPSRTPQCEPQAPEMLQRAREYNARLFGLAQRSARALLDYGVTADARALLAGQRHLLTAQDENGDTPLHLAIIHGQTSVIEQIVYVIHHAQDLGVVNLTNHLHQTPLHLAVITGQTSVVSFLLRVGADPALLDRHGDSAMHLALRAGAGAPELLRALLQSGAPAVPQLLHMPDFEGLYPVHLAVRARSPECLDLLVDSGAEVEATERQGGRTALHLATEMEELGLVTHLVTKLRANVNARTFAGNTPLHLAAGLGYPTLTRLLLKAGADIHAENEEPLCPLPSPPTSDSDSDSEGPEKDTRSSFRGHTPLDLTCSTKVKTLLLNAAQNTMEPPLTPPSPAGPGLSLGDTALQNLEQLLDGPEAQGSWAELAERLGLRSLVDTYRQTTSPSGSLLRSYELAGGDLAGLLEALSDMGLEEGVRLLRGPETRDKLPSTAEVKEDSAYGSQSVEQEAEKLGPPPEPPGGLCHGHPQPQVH
T1 sequence (Q04206 whole entry, looked up): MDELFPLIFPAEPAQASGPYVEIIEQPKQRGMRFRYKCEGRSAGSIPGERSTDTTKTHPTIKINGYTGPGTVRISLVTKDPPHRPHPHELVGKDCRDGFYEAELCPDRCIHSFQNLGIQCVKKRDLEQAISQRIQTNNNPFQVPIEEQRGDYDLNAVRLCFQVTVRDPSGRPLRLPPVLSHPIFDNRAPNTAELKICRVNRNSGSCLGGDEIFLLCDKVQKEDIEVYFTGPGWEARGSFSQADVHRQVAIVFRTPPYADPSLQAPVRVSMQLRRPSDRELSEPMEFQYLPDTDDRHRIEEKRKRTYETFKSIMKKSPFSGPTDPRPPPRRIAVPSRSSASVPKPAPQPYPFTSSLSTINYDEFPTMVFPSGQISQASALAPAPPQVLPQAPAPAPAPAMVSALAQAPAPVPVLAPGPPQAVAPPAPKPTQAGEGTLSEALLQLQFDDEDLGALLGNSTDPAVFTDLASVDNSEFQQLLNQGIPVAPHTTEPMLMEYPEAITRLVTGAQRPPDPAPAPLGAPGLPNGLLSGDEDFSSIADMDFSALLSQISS
Nuclear factor NF-kappa-B complex, sequence (P19838 1-433 limits assumed): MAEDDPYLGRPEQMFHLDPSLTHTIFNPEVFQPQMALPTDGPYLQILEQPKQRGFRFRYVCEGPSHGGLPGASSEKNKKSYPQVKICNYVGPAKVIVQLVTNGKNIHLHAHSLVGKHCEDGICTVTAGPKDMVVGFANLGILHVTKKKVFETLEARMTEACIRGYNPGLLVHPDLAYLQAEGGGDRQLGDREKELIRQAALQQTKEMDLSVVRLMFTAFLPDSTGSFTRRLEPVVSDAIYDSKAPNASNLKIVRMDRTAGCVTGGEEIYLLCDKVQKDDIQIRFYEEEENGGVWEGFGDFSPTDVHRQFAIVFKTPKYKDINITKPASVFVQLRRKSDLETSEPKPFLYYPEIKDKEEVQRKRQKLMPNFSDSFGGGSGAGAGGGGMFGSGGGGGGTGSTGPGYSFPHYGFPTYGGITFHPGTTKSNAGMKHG
Nuclear factor NF-kappa-B complex, sequence (Q00653 1-454 limits assumed): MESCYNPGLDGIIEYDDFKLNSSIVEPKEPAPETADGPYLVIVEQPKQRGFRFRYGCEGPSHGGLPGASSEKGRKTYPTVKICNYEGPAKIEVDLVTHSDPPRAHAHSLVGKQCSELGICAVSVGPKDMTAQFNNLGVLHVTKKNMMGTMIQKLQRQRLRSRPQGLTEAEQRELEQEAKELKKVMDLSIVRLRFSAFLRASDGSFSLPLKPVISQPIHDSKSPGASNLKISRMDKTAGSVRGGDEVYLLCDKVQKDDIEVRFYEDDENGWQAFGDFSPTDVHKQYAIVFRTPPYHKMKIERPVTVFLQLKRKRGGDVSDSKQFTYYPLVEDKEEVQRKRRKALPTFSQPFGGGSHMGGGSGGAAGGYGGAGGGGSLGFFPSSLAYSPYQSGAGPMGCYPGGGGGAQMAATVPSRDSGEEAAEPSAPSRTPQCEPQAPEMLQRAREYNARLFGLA
Nuclear factor NF-kappa-B complex, sequence (Q04206 whole entry): as the sequence (Q04206 whole entry, looked up) above

SMILES	GI50 (NCI-H23) [µM]	inhibition [1] [%]	IC50 [2] [µM]	Ratio IC50 [3]
COc1ccc(NCC2CCc3ccc4ccccc4c3O2)cc1 (stereo unspecified)	12.8	88	44.5	–
O=C(Nc1ccc(Cl)cc1)C1CCc2ccc3ccccc3c2O1 (stereo unspecified)	2.79	> 100	5.8	–
COc1ccc(NC(=O)C2CCc3ccc4ccccc4c3O2)cc1 (stereo unspecified)	3.98	> 100	12.9	–
COc1cc2c(cc1O)CCC(C(=O)Nc1ccccc1)O2 (stereo unspecified)	–	–	40.1	–
c1ccc(CNCC2CCc3ccc4ccccc4c3O2)cc1 (stereo unspecified)	10.4	> 100	14.6	–
CCNCC1CCc2ccc3ccccc3c2O1 (stereo unspecified)	> 30	39	–	–
c1ccc(NCC2CCc3ccc4ccccc4c3O2)cc1 (stereo unspecified)	25.8	49	–	–
O=C(Nc1cccc(Cl)c1)C1CCc2ccc3ccccc3c2O1 (stereo unspecified)	> 30	87	27.9	–
FC(F)(F)c1cc(NCC2CCc3ccc4ccccc4c3O2)cc(C(F)(F)F)c1 (stereo unspecified)	14.6	96	56.3	–
O=C(Nc1ccc(C(F)(F)F)cc1)C1CCc2ccc3ccccc3c2O1 (stereo unspecified)	3.48	> 100	12.9	–
O=C(Nc1ccc(Cl)c(Cl)c1)C1CCc2ccc3ccccc3c2O1 (stereo unspecified)	23.5	40	–	–
O=C(Nc1ccccc1O)C1CCc2ccc3ccccc3c2O1 (stereo unspecified)	> 30	91	12.3	–
S=C(S)N1CCCC1 [PYRROLIDINE DITHIOCARBAMATE]	–	–	37.2	–
O=C(Nc1cc(Cl)cc(Cl)c1)C1CCc2ccc3ccccc3c2O1 (stereo unspecified)	> 30	52	96.7	–
CC(=O)NCC1CCc2ccc3ccccc3c2O1 (stereo unspecified)	> 30	35	–	–
O=C(Nc1cc(C(F)(F)F)cc(C(F)(F)F)c1)C1CCc2ccc3ccccc3c2O1 (stereo unspecified)	11.2	66	63.8	–
O=C(Nc1ccc(O)cc1)C1CCc2ccc3ccccc3c2O1 (stereo unspecified)	11.3	> 100	5	–
O=C(Nc1ccccc1C(F)(F)F)C1CCc2ccc3ccccc3c2O1 (stereo unspecified)	0.521	> 100	2.4	15
CC(C)CC(=O)NCC1CCc2ccc3ccccc3c2O1 (stereo unspecified)	> 30	77	56.3	–
Clc1ccc(NCC2CCc3ccc4ccccc4c3O2)cc1 (stereo unspecified)	29.8	94	26.5	–
FC(F)(F)c1ccc(NCC2CCc3ccc4ccccc4c3O2)cc1 (stereo unspecified)	> 30	42	–	–
O=C(NCC1CCc2ccc3ccccc3c2O1)c1ccccc1 (stereo unspecified)	11.4	> 100	48.6	–
CC(C)CCNCC1CCc2ccc3ccccc3c2O1 (stereo unspecified)	11.3	> 100	25.9	–
Clc1cccc(NCC2CCc3ccc4ccccc4c3O2)c1 (stereo unspecified)	17.2	36	–	–
CC(C)C(=O)NCC1CCc2ccc3ccccc3c2O1 (stereo unspecified)	> 30	31	–	–
O=C(Nc1ccccc1)C1CCc2ccc3ccccc3c2O1 (stereo unspecified)	> 30	62	43.5	–
CC(C)CNCC1CCc2ccc3ccccc3c2O1 (stereo unspecified)	11.7	> 100	27.1	–
